Calls of active or inactive are those of the source. The calls are words filed in the database; no cut-off is given here.
Columns and labels:
Leishmania donovani [1] = assay: Antiparasitic activity against Leishmania donovani LV9 axenic amastigotes incubated for 72 hrs by resazurin dye based assay; assay type: functional; details: LV9, 72 h
Outline: (§1)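 Mean ± standard error of three independent in vitro experiments. Reference drugs: miltefosine for L. donovani LV9, tested on axenic amastigotes and on amastigotes inside RAW 264.7 macrophages; paclitaxel for MRC-5, a human fetal lung fibroblast line.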

Leishmania donovani [2] = assay: Antiparasitic activity against Leishmania donovani LV9 […] amastigotes infected in mouse RAW264.7 cells assessed induction of parasite cell morphological alteration at 50 uM incubated for 72 hrs by microscopy; assay type: functional, cell-based
Outline: (§2)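 RAW 264.7 macrophages infected with L. donovani LV9 amastigotes were incubated with compound for 72 h, then examined under the microscope for morphological alteration of the infected cells.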

Leishmania donovani [3] = assay: Antiparasitic activity against Leishmania donovani LV9 […] amastigotes infected in mouse RAW264.7 cells incubated for 48 hrs by Sybr Green I dye based assay; assay type: functional, cell-based; details: LV9, RAW264.7, 48 h; outline: as §1
Plasmodium falciparum = assay: Antiparasitic activity against chloroquine-resistant Plasmodium falciparum FcB1/Columbia infected in human erythrocytes assessed as reduction in [3H]-hypoxanthine incorporation incubated for 24 hrs assay by liquid scintillation spectrometry; assay type: functional, cell-based
Outline: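 In vitro test of purified alkaloids against the FcB1 strain. Values are the mean ± standard error of three independent experiments.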

MRC5 = assay: Cytotoxic activity against human MRC5 cells incubated for 72 hrs by resazurin dye based spectrophotometry; assay type: cell-based; details: MRC5, 72 h; outline: as §1
Leishmania donovani [4] = assay: Antiparasitic activity against Leishmania donovani LV9 […] amastigotes infected in mouse RAW264.7 cells assessed induction of parasite cell morphological alteration at 100 uM incubated for 72 hrs by microscopy; assay type: functional, cell-based; outline: as §2
Leishmania donovani [5] = assay: Antiparasitic activity against Leishmania donovani LV9 […] amastigotes infected in mouse RAW264.7 cells assessed induction of parasite cell morphological alteration at 6.25 uM incubated for 72 hrs by microscopy; assay type: functional, cell-based; outline: as §2
Leishmania donovani [6] = assay: Antiparasitic activity against Leishmania donovani LV9 […] amastigotes infected in mouse RAW264.7 cells assessed induction of parasite cell morphological alteration at 12.5 uM incubated for 72 hrs by microscopy; assay type: functional, cell-based; outline: as §2

Compound | IC50 (Leishmania donovani [1]) | Activity (Leishmania donovani [2]) | IC50 (Leishmania donovani [3]) | IC50 (Plasmodium falciparum) | IC50 (MRC5) | Activity (Leishmania donovani [4]) | Activity (Leishmania donovani [5]) | Activity (Leishmania donovani [6])
C/C=C1/C[n+]2ccc3c([nH]c4ccccc43)c2C[C@@H]1[C@@H](C(=O)OC)[C@@H]1OC[C@H]2[C@H]3C[C@@H]4N(CC[C@@]45c4ccccc4N1[C@@H]25)C[C@H]3CC | 51.8 µM | Active | 57.8 µM | 2.9 µM | 3 µM |  |  | 
CC[C@@]12CCCN3C(=O)C=C(c4ccccc4NC(=O)CC1)[C@]32O | > 100 µM |  | 25 µM | > 100 µM | > 50 µM | inactive |  | 
C/C=C1\C[C@H]2[C@@H]([C@@H]3OC[C@H]4[C@H]5C[C@@H]6N(CC[C@@]67c6ccccc6N3[C@@H]47)C[C@H]5CC)[C@@H]3Cc4c([nH]c5ccccc45)[C@H]2N3C1 | 9.4 µM |  | 4.5 µM | 1.9 µM | 0.022 µM |  | Active | 
CC(=O)O[C@H]1C(=O)[C@@]2(C)[C@H]([C@H](OC(=O)c3ccccc3)[C@]3(O)C[C@H](OC(=O)[C@H](O)[C@@H](NC(=O)c4ccccc4)c4ccccc4)C(C)=C1C3(C)C)[C@]1(OC(C)=O)CO[C@@H]1C[C@@H]2O [PACLITAXEL] |  |  |  |  | 0.00052 µM |  |  | 
CCCCCCCCCCCCCCCCOP(=O)([O-])OCC[N+](C)(C)C [MILTEFOSINE] | 1.4 µM |  | 5.2 µM |  |  |  |  | Active
CCC1=C(CC(=O)OC)[C@@](O)(c2nccc3c2[nH]c2ccccc23)OC1=O | > 100 µM |  | 25.7 µM | 74.2 µM | > 50 µM | inactive |  | 
CCC1=C(CC(=O)OC)[C@@](OC)(c2nccc3c2[nH]c2ccccc23)OC1=O | > 100 µM |  | 59.6 µM | 56 µM | > 50 µM | inactive |  | 
